Compound activity (PubChem)
Rows were chosen to be rich in hits. Some 1.5% of all compounds tested hit in one or more screens of this group.
LANA-H2B inh: blocks KSHV LANA binding to histone H2A/H2B. inhibition, % (no concentration beside the values). 320,000 compounds, 0.6% hits. cell-free LANA-H2A/H2B peptide, fluorescence polarization. AID 2629; in the data active = inhibition mostly above about 10%, no sharp cut-off; inactive = mostly below about 6.7%
HNF4A DNA FP: change in binding of human HNF4 alpha to DNA. P41235. HNF4a-FITC DNA binding, fluorescence polarization, 1 h. activity change, % at 10 µM. 360,000 compounds, 0.3% hits. AID 1224865; in the data active = activity change above about 30%, passing the limit was not always enough
A1 inh: inhibitors of the anti-apoptotic protein A1, read as caspase activation. caspase activation, % (test concentration not listed). AID 2462. MEF A1-2A-BIM cells, Caspase-Glo 3/7 luminescence, 3 h; percent of clofoctol response, vehicle zero. 330,000 compounds, 0.066% hits;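 active = over half of replicate activation scores above 10%, or exactly half above 10 with the replicate mean above 10; inconclusive = replicate mean below 10 yet half the replicates above 10; inactive = over half of replicates below 10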
ZTA counter: blocks Epstein-Barr virus ZTA, an EBNA-1 counter-screen | 320,000 compounds, 0.15% hits | P03206 | inhibition, % at 11 µM | ZTA-DNA binding, fluorescence polarization; in the data active = inhibition above about 33%
Target sequence (P03206 whole entry, looked up): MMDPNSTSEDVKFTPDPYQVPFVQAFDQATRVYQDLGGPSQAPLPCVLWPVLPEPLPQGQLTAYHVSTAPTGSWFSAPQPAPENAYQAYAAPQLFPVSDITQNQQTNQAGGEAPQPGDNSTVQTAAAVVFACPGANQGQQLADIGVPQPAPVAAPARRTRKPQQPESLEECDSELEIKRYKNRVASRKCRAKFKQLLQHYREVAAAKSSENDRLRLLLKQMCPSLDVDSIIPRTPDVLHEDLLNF
EBNA-1 inhibitor: blocks EBNA-1 binding to DNA; EBNA-1 DNA binding, fluorescence polarization; 300,000 compounds, 0.34% hits; inhibition, % at 14.8 µM; in the data active = inhibition above about 28%
CSN deneddyl inh: inhibitors of human CSN-mediated cullin deneddylation. Q92905. Purified CSN, SCF-Nedd8-OG deneddylation, fluorescence polarization. inhibition, % at 12.5 µM. 360,000 compounds, 0.38% hits. AID 651999;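 active = pattern-corrected inhibition above about 35%, with an unprinted fluorescence ratio check between 0.5 and 1.5, limit read from the data, passing the limit was not always enough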
Target sequence (Q92905 whole entry, looked up, one chain of several): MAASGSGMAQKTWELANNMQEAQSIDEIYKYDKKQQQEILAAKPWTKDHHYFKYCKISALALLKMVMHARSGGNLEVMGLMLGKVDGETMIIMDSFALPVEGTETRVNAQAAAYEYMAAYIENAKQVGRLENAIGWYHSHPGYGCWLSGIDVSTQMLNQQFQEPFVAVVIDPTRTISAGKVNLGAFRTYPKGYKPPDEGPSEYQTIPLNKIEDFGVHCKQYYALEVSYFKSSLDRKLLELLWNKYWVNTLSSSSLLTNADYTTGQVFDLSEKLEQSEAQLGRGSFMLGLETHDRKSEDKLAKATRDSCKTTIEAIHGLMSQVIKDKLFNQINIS
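Assay system: purified human Csn5 enzyme expressed in HEK293T cells; Input: 0.24 nM Csn5 enzyme, final concentration; Reagent: 10 nM SCFSkp2-Nedd8OG; Compound dosing: 12.5 µM single point; Times: reaction 90 min, room temperature; Technique: fluorescence polarization readout.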
A number is an active result; – = inactive; ? = inconclusive; · = not tested or not shown; + = active, no number.

SMILES	LANA-H2B inh	HNF4A DNA FP	A1 inh	ZTA counter	EBNA-1 inhibitor	CSN deneddyl inh
CC(NC(=O)COc1ccccc1)C1COc2ccccc2O1 (stereo not drawn)	–	–	–	–	–	–
O=C(Cc1ccc(Cl)cc1)NNc1c(F)c(F)cc(F)c1F	27	–	–	–	–	–
CCOC(=O)[C@H]1[C@H]2COc3ccccc3[C@@H]2N2C(=O)CNC(=O)[C@@]12C	–	–	–	–	·	–
CCOc1ccccc1C(=O)Nc1ccc(S(=O)(=O)N2CCN(C)CC2)cc1	–	–	–	·	·	–
Cc1cc(C)c2nc(C(F)(F)F)nc(NCCCN3CCCC3=O)c2c1	19	–	–	–	–	–
CCOC(=O)C1CCN(C(=O)c2sc3nc(-c4ccc(F)cc4)cn3c2C)CC1	137	–	–	–	–	–
O=S(=O)(Nc1ccc(-c2ccc3nncn3n2)cc1)c1cccc(F)c1	–	–	–	–	–	–
O=C(CCOc1ccccc1)NCC(c1ccco1)N1CCCCC1 (stereo not drawn)	7.9	51.2	–	–	–	–
Cn1c(N)c(C(=O)COC(=O)/C=C/c2ccc(Cl)cc2)c(=O)n(C)c1=O	92	–	–	–	·	–
O=C(COC(=O)/C=C/c1cccc(Cl)c1)Nc1ccc2[nH]c(=O)[nH]c2c1	–	–	–	–	–	–
O=C(NC(=S)Nc1ccccn1)c1cncc(Br)c1	–	66	–	–	–	–
COc1ccc(N=NC2=C(O)CC(C)(C)CC2=O)c(OC)c1	–	51	–	–	–	–
O=C(c1ccc(CN2CCc3ccccc3C2)cc1)N1CCN(c2ccccc2)CC1	–	–	–	–	–	–
COc1ccc([N+](=O)[O-])cc1N(CC(=O)N1CCN(Cc2ccccc2)CC1)S(C)(=O)=O	–	–	–	–	–	–
COc1cccc(-c2cnc3c(NC(C)=O)cc(-c4ccc(S(C)(=O)=O)cc4)cn23)c1	·	–	·	·	·	–
COc1ccc(C(=O)Nc2nc3ccccc3c(=O)[nH]2)cc1	39.8	–	–	–	–	–
CCCOc1ccc(/C=N/NC(=O)CSc2ccccn2)cc1OC	12	–	–	–	–	–
Cc1cc(-c2ccccc2)nc(Nc2nc3c(C)cccc3c(=O)[nH]2)n1	·	53	·	·	·	–
O=S(=O)(N/N=C1\CCCc2ccccc21)c1ccccc1	14	–	–	–	·	–
COc1ccc(NC(=O)CN(C)C(=O)/C=C/c2ccc(S(=O)(=O)N3CCCCCC3)cc2)cc1	110	–	?	–	–	–
COC(=O)c1cn(NC(=O)Cc2ccc(Cl)cc2)c(=O)c2ccccc12	–	–	–	–	–	–
CC(C)(C)NC(=O)NC(=O)CSc1ccc(S(=O)(=O)N2CCCCC2)cn1	–	–	–	–	·	–
O=C(C[C@@H]1C/C=C/CCCC(=O)O[C@H](c2ccccc2)CNC1=O)N[C@H](CO)Cc1ccccc1	10	–	–	·	·	–
Cc1ccc(NC(=O)CCNS(=O)(=O)c2ccc3[nH]c(=O)oc3c2)cc1C	–	–	–	–	–	–
COc1ccc(Br)cc1/C=N/NC(=O)CN1CCN(Cc2ccccc2)CC1	–	–	–	–	–	–
SMILES	LANA-H2B inh	HNF4A DNA FP	A1 inh	ZTA counter	EBNA-1 inhibitor	CSN deneddyl inh
O=C(O)c1cccc(NC(=O)c2ccccc2NC(=O)c2ccccc2F)c1	17	–	–	–	–	–
CC(=O)N1CCc2cc(Br)cc(S(=O)(=O)NCCCN(C)Cc3ccccc3)c21	–	–	–	–	–	–
CN(/N=C/c1cccnc1)c1cnn(-c2ccc(F)c(Cl)c2)c(=O)c1Cl	–	–	–	–	–	–
O=C(Nc1ccccc1N1CCCCC1)c1ccc(Cl)cc1	–	–	7.3	–	–	–
Cc1ccc(S(=O)(=O)N2CCN(C3CC(=O)N(CCc4ccccc4)C3=O)CC2)cc1C (stereo not drawn)	–	60.5	–	–	–	–
O=C(O)c1ccccc1C(=O)N1CCN(S(=O)(=O)c2cccc(C(F)(F)F)c2)CC1	43	–	–	·	·	–
CCc1cc(C(=O)N2CCN(S(=O)(=O)c3ccccc3F)CC2)sc1C	+	–	–	–	·	–
CCOC1=CC2=C(C(=O)C(Cl)=CC2=O)[C@@H]2CN(S(=O)(=O)c3ccc(C)cc3)[C@@H](c3ccccc3)[C@H]12	·	–	·	·	·	–
N#C/C(=C\c1ccc([N+](=O)[O-])o1)C(=O)Nc1ccc(F)cc1	–	–	–	79.3	37.1	–
Cc1cc2oc(=O)cc(-c3cc4ccccc4o3)c2cc1O	–	–	–	–	–	–
NC(=O)C1CCCN(CC(=O)Nc2cc(S(=O)(=O)N3CCOCC3)ccc2N2CCCC2)C1 (stereo not drawn)	–	–	–	–	·	–
Cc1cc(C)n(-c2nc3nonc3nc2Nc2cccc(C)c2C)n1	–	–	–	–	–	57.1
O=[N+]([O-])c1ccc(N/N=C/c2ccc(OCc3cccc4ccccc34)cc2)nc1	–	35	–	–	–	70
CCOc1ccc(C(=O)Nc2ccc(S(=O)(=O)N3CCN(C)CC3)cc2)cc1	14.6	–	–	–	–	–
COc1cc(NC(=S)N2CCC(C(N)=O)CC2)c(OC)cc1Cl	–	–	–	–	–	–
CCc1ccc(C(=O)CSc2nc(N)cc(=O)[nH]2)cc1	–	49	–	–	–	–
CC(=O)Nc1ccc(OCC(O)Cn2cnc3ccccc32)cc1 (stereo not drawn)	–	–	–	–	–	–
COc1ccc(-n2nc(C(=O)NCC(=O)NCc3ccc(F)cc3)c3ccccc3c2=O)cc1	–	–	–	–	–	–
CC(=O)Oc1ccc(N2C(=O)C3C(C2=O)C2C=CC3C23CC3)cc1[N+](=O)[O-] (stereo not drawn)	11	–	–	–	–	–
O=C(CCN1C(=O)/C(=C/c2ccc(Cl)cc2)SC1=S)Nc1cccc(C(=O)O)c1	–	–	–	–	–	–
CCN(C[C@H]1N[C@@](Cc2ccccc2)(C(=O)OC)[C@H]2C(=O)N(C)C(=O)[C@@H]12)S(=O)(=O)c1ccc(OC)cc1	+	–	–	·	·	–
CCOC(=O)C(C)Sc1nc(=O)n2ccccc2n1 (stereo not drawn)	–	–	–	–	–	–
COc1ccc(Nc2nc3ccccc3c(=O)[nH]2)cc1	21.5	–	–	–	–	–
